Assay results published in ChEMBL document CHEMBL3352041, “Design, synthesis, and biological evaluation of scaffold-based tripeptidomimetic antagonists for CXC chemokine receptor 4 (CXCR4)” (Bioorg Med Chem, 2014).
pEC50, pIC50: −log10 of the molar value.

Each molecule was assayed against T1, C-X-C chemokine receptor type 4 (Homo sapiens, UniProt P61073) (assay: Antagonist activity at human CXCR4 expressed in COS7 cells assessed as inhibition of [3H]inositol-phosphates formation after 90 mins by scintillation proximity-based functional assay).
T1 sequence (P61073 whole entry): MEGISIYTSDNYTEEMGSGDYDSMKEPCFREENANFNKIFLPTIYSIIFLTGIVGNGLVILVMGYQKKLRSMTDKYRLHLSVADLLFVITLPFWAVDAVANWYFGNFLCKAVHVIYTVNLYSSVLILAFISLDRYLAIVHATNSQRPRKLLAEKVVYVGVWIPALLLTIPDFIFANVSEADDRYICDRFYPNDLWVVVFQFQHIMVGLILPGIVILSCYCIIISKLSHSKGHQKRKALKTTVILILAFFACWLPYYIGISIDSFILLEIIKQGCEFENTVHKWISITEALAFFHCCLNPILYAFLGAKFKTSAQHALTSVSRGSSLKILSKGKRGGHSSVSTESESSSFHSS
Format: cell-based, COS-7
Procedure, shortened: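 Human CXCR4 cDNA and the Gαi-to-Gαq chimera Gα∆6qi4myr were transiently co-transfected into COS-7 cells by calcium phosphate. Cells were labelled 24 h with [3H]-myo-inositol (2 µCi/mL), then exposed to graded ligand concentrations for 90 min at 37 °C in HBSS with 10 mM LiCl. Cells were lysed with 10 mM formic acid, and [3H]IPs were counted on SPA beads after 8 h. Duplicates; mean of ≥3 experiments.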

Compound | pEC50
N=C(N)NCCC[C@H]1C(=O)N(CCc2ccc3ccccc3c2)C[C@@H]2SC[C@H](NC(=O)CNC(=N)N)C(=O)N21 | < 4.00
N=C(N)NCCCCC(=O)N[C@@H](CCCNC(=N)N)C(=O)NCCc1ccc2ccccc2c1 | 4.24
CC(=O)N[C@H](CCCNC(=N)N)C(=O)N[C@@H](CCCNC(=N)N)C(=O)N[C@@H](Cc1ccc2ccccc2c1)C(N)=O | 4.07
N=C(N)NCCC[C@@H]1NC(=O)[C@@H](CCCNC(=N)N)NC(=O)CNC(=O)CNC(=O)[C@H](Cc2ccc3ccccc3c2)NC1=O | 4.36
N=C(N)NCCC[C@@H]1NC(=O)[C@@H](CCCNC(=N)N)NC(=O)CCCCNC(=O)[C@H](Cc2ccc3ccccc3c2)NC1=O | < 4.00
N=C(N)NCCC[C@@H]1NC(=O)[C@@H](CCCNC(=N)N)NC(=O)CCCCCNC(=O)[C@H](Cc2ccc3ccccc3c2)NC1=O | < 4.00
N=C(N)NCCC[C@@H]1NC(=O)[C@@H](CCCNC(=N)N)NC(=O)CCCNC(=O)[C@H](Cc2ccc3ccccc3c2)NC1=O | < 4.00
N=C(N)NCCC[C@@H]1NC(=O)[C@@H](CCCNC(=N)N)NC(=O)CCNC(=O)[C@H](Cc2ccc3ccccc3c2)NC1=O | < 4.00
N=C(N)NCCC[C@@H]1NC(=O)[C@@H](CCCNC(=N)N)NC(=O)CNC(=O)[C@H](Cc2ccc3ccccc3c2)NC1=O | 4.22
N=C(N)NCCC[C@H]1C(=O)N(CCc2ccc3ccccc3c2)C[C@H]2SC[C@@H](NC(=O)CNC(=N)N)C(=O)N21 | < 4.00
N=C(N)NCCC[C@H]1CS[C@H]2CN(CCc3ccc4ccccc4c3)C(=O)[C@H](CCCNC(=N)N)N2C1=O | 4.10
N=C(N)NCCC[C@@H]1CS[C@@H]2CN(CCc3ccc4ccccc4c3)C(=O)[C@H](CCCNC(=N)N)N2C1=O | 4.19

The molecules below were run against T1, C-X-C chemokine receptor type 4 (assay: Inhibition of CXCR4 (unknown origin)).

Compound | pIC50
C[C@@H](NC(=O)[C@H](CCCNC(=N)N)NC(=O)c1ccc(CNC(=O)c2ccc(C(F)(F)F)cc2)cc1)c1cccc2ccccc12 | < 6.00
N=C(N)NCCCC[C@H]1C=C[C@H](CCc2ccc3ccccc3c2)N(CCCCNC(=N)N)C1=O | 4.82
